According to ChEMBL document CHEMBL4814077, “Discovery of Surfactins as Inhibitors of MicroRNA Processing Using Cat-ELCCA” (ACS Med Chem Lett, 2021):
Active and inactive are the calls of the source. No cut-off for these calls is given here. *1 amine or outer side, *2 acyl side, *3 side chain or, on linkers, in order; H or OH if unused. Where a SMILES comes first, the peptide text is derived from it. Bridges are numbered along the chain shown (N, C = ends). The star is where a group is joined. ξ: configuration not given here. Pentadecanoyl(3ξ-OH,15-Gua) = N=C(N)NCCCCCCCCCCCCC(O)CC(=O)*; X1 = CCC(C)CCCCCCCCC(CC(=O)[*:1])O[*:2]; X7 = CC(C)CCCCCCCCCC(CC(=O)[*:1])O[*:2]; X3 = CC(C)CCCCCCCCC(CC(=O)[*:1])O[*:2]; X5 = CCC(C)CCCCCCC(CC(=O)[*:1])O[*:2]; X2 = CCCCCCCCCCCC(CC(=O)[*:1])O[*:2]; X4 = CCCCCCCCCCC(CC(=O)[*:1])O[*:2]; X6 = CCCCCCCCCC(CC(=O)[*:1])O[*:2]

How the values were obtained:
microRNA 21 [1] = test: Inhibition of Dicer-mediated pre-miRNA-21 (unknown origin) processing using […] as substrate incubated for 15 mins by cat-ELCCA assay; assay type: nucleic-acid assay
Method in brief: (§1)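 Cat-ELCCA format with immobilized pre-miRNA (pre-miR-21, or pre-let-7d as a related control substrate) processed by excess Dicer. Integrity of the terminal loop is read by trans-cyclooctene/methyltetrazine click ligation of modified HRP, giving chemiluminescent signal amplification. Assay buffer contains detergent. Dose–response curves give IC50 values reported as 95% confidence intervals.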

Pre-let-7d miRNA [2] = test: Inhibition of Dicer-mediated pre-let-7d miRNA (unknown origin) processing using […] as substrate incubated for 15 mins by cat-ELCCA assay; assay type: nucleic-acid assay; method in brief: as §1
Pre-let-7d miRNA [3] = test: Binding affinity to pre-let-7d miRNA (unknown origin) by SPR assay; assay type: nucleic-acid assay
microRNA 21 [4] = test: Inhibition of pre-miRNA-21 maturation in human HeLa cells transfected with firefly luciferase reporter gene assessed as reduction in luciferase gene expression at 100 uM incubated for 48 hrs by pmiRGlo-dual luciferase reporter assay; assay type: cell-based
Method in brief: (§2)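 HeLa cells transiently transfected with pmiRGLO dual-luciferase reporters carrying miRNA target sites (miR-21 or let-7d) in the firefly luciferase 3′ UTR. Cells treated at 100 μM; luminescence read after 48 h. miR-21 mismatch reporter and empty-vector controls were included. Significance given as p values.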

microRNA 21 [5] = test: Binding affinity to pre-miRNA-21 (unknown origin) by SPR assay; assay type: nucleic-acid assay
HeLa = test: Cytotoxicity against human HeLa cells assessed as reduction in cell viability at 100 uM incubated for 48 hrs by CellTiter Glo assay; assay type: cell-based
Pre-let-7d miRNA [6] = test: Inhibition of pre-let-7d miRNA maturation in human HeLa cells transfected with firefly luciferase reporter gene assessed as reduction in luciferase gene expression at 100 uM incubated for 48 hrs by pmiRGlo-dual luciferase reporter assay; assay type: cell-based; method in brief: as §2
microRNA 21 [7] = test: Inhibition of pre-miRNA-21 (unknown origin) assessed as reduction in miRNA/Dicer interaction at 10 to 120 uM incubated for 40 mins by EMSA assay; assay type: nucleic-acid assay; settings: dose 10-120 µM

SMILES | inhibition (microRNA 21 [1]) | inhibition (Pre-let-7d miRNA [2]) | Kd (Pre-let-7d miRNA [3]) | Kd (microRNA 21 [5]) | IC50 (microRNA 21 [1]) | IC50 (Pre-let-7d miRNA [2]) | inhibition (microRNA 21 [7]) | inhibition (microRNA 21 [4]) | Activity (HeLa) | inhibition (Pre-let-7d miRNA [6])
CC(C)[C@@H]1NC(=O)[C@@H](C(C)C)NC(=O)[C@@H](NC(=O)CC(O)CCCCCCCCCCCCNC(=N)N)[C@@H](C)OC(=O)[C@@H](C)NC(=O)[C@@H](CC(N)=O)NC(=O)[C@@H]([C@H](C)O)NC1=O (stereo partly drawn) | inactive | inactive |  |  |  |  |  |  |  | 
CCC(C)CCCCCCCCC1CC(=O)N[C@@H](CCC(=O)O)C(=O)N[C@@H](CC(C)C)C(=O)N[C@@H](CC(C)C)C(=O)N[C@@H](C(C)C)C(=O)N[C@@H](CC(=O)O)C(=O)N[C@@H](CC(C)C)C(=O)N[C@@H](CC(C)C)C(=O)O1 (stereo partly drawn) (ELLVDLL; linker N-C via X1) | Dose-Dependent Effect | Dose-Dependent Effect | 1.2 µM | 0.78 µM | 38 µM | 54 µM | inactive | Active | Toxic | inactive
CC(C)CCCCCCCCC1CC(=O)N[C@@H](CCC(=O)O)C(=O)N[C@@H](CC(C)C)C(=O)N[C@@H](CC(C)C)C(=O)N[C@@H](C(C)C)C(=O)N[C@@H](CC(=O)O)C(=O)N[C@@H](CC(C)C)C(=O)N[C@@H](CC(C)C)C(=O)O1 (stereo partly drawn) (ELLVDLL; linker N-C via X3) | Dose-Dependent Effect | Dose-Dependent Effect | 2.5 µM | 0.43 µM | 52 µM | 70 µM |  |  |  | 
CCC(C)CCCCCCC1CC(=O)N[C@@H](CCC(=O)O)C(=O)N[C@@H](CC(C)C)C(=O)N[C@@H](CC(C)C)C(=O)N[C@@H](C(C)C)C(=O)N[C@@H](CC(=O)O)C(=O)N[C@@H](CC(C)C)C(=O)N[C@@H](CC(C)C)C(=O)O1 (stereo partly drawn) (ELLVDLL; linker N-C via X5) |  |  |  |  | > 200 µM | > 200 µM |  |  |  | 
CC1NC(=O)C(CCC(N)=O)NC(=O)C(C(C)O)NC(=O)C(C(C)C)NC(=O)C(C(C)C)NC(=O)C(NC(=O)CC(O)CCCCCCCCCCCCNC(=N)N)C(C)OC1=O (stereo not drawn) ({Pentadecanoyl(3ξ-OH,15-Gua)}-TVVTQA; ester 1-C; configuration not given here) | inactive | inactive |  |  |  |  |  |  |  | 

The next lines start with results.

inhibition (microRNA 21 [1]) | inhibition (Pre-let-7d miRNA [2]) | Kd (Pre-let-7d miRNA [3]) | Kd (microRNA 21 [5]) | IC50 (microRNA 21 [1]) | IC50 (Pre-let-7d miRNA [2]) | inhibition (microRNA 21 [7]) | SMILES | inhibition (microRNA 21 [4]) | Activity (HeLa) | inhibition (Pre-let-7d miRNA [6])
Dose-Dependent Effect | Dose-Dependent Effect | 1.4 µM | 0.73 µM | 48 µM | 54 µM |  | CCCCCCCCCCCC1CC(=O)N[C@@H](CCC(=O)O)C(=O)N[C@@H](CC(C)C)C(=O)N[C@@H](CC(C)C)C(=O)N[C@@H](C(C)C)C(=O)N[C@@H](CC(=O)O)C(=O)N[C@@H](CC(C)C)C(=O)N[C@@H](CC(C)C)C(=O)O1 (stereo partly drawn) (ELLVDLL; linker N-C via X2) |  |  | 
Dose-Dependent Effect | Dose-Dependent Effect | 0.3 µM | 0.38 µM | 71 µM | 97 µM |  | CCCCCCCCCCC1CC(=O)N[C@@H](CCC(=O)O)C(=O)N[C@@H](CC(C)C)C(=O)N[C@@H](CC(C)C)C(=O)N[C@@H](C(C)C)C(=O)N[C@@H](CC(=O)O)C(=O)N[C@@H](CC(C)C)C(=O)N[C@@H](CC(C)C)C(=O)O1 (stereo partly drawn) (ELLVDLL; linker N-C via X4) |  |  | 
 |  |  |  | > 200 µM | > 200 µM |  | CCCCCCCCCC1CC(=O)N[C@@H](CCC(=O)O)C(=O)N[C@@H](CC(C)C)C(=O)N[C@@H](CC(C)C)C(=O)N[C@@H](C(C)C)C(=O)N[C@@H](CC(=O)O)C(=O)N[C@@H](CC(C)C)C(=O)N[C@@H](CC(C)C)C(=O)O1 (stereo partly drawn) (ELLVDLL; linker N-C via X6) |  |  | 
inactive | inactive |  |  |  |  |  | CC(C)CCCCCCCCCC1CC(=O)N[C@@H](CCC(=O)O)C(=O)N[C@@H](CC(C)C)C(=O)N[C@@H](CC(C)C)C(=O)N[C@@H](C(C)C)C(=O)N[C@@H](CC(=O)O)C(=O)N[C@@H](CC(C)C)C(=O)N[C@@H](CC(C)C)C(=O)O1 (stereo partly drawn) (ELLVDLL; linker N-C via X7) |  |  | 
